Key:
[1] = molecular target: T1, Delta-type opioid receptor (Homo sapiens, UniProt P41143); assay: Displacement of [3H]diprenorphine from human cloned delta opioid receptor expressed in CHO cells; format: cell-based
Mu-type opioid receptor [2] = molecular target: T2, Mu-type opioid receptor (Homo sapiens, UniProt P35372); assay: Displacement of [3H]diprenorphine from human cloned mu opioid receptor expressed in CHO cells; format: cell-based
[3] = molecular target: T3, Kappa-type opioid receptor (Homo sapiens, UniProt P41145); assay: Displacement of [3H]diprenorphine from human cloned kappa opioid receptor expressed in CHO cells; format: cell-based
T3 sequence (P41145 whole entry): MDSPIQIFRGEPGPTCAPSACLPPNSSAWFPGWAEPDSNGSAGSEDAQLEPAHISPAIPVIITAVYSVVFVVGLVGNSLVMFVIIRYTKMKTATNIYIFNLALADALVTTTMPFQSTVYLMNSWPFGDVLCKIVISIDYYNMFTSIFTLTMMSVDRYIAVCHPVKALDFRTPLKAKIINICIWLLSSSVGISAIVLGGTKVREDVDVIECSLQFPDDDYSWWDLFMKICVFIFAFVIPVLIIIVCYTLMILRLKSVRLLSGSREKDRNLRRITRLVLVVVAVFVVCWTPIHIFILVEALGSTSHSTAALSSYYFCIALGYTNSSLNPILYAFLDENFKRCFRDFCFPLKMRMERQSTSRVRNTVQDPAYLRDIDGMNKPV

Mu-type opioid receptor [4] = molecular target: T2, Mu-type opioid receptor; assay: Antagonist activity against human cloned mu opioid receptor expressed in CHO cells assessed as inhibition of loperamide-stimulated [35S]GTP-gamma-S binding; format: functional, cell-based
[5] = molecular target: T1, Delta-type opioid receptor; assay: Agonist activity at human cloned delta opioid receptor expressed in CHO cells assessed as stimulation of [35S]GTP-gamma-S binding; format: functional, cell-based
In short: (§1)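 CHO membranes expressing the relevant human receptor (50-100 µg protein) were exposed to a concentration series of agonist. Incubated 1 h at room temperature, centrifuged, and bound label counted. Potency and efficacy were assessed from stimulation.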

[6] = molecular target: T3, Kappa-type opioid receptor; assay: Partial agonist activity at human cloned kappa opioid receptor expressed in CHO cells assessed as stimulation of [35S]GTP-gamma-S binding; format: functional, cell-based; in short: as §1
Mu-type opioid receptor [7] = molecular target: T2, Mu-type opioid receptor; assay: Agonist activity at human cloned mu opioid receptor expressed in CHO cells assessed as stimulation of [35S]GTP-gamma-S binding; format: functional, cell-based; in short: as §1
[8] = molecular target: T1, Delta-type opioid receptor; assay: Inhibition of [3H]diprenorphine binding to human cloned delta opioid receptor expressed in CHO cells at 10 uM; format: cell-based
In short: (§2)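 Membranes from CHO cells stably expressing human δ, κ or μ receptor (10-80 µg protein) incubated with [3H]diprenorphine (0.5-1.0 nM) and competitor at 10 µM. Buffer: 50 mM Tris-HCl pH 7.8, 1 mM EGTA, 5 mM MgCl2, protease inhibitors. 60 min at room temperature, then GF/B filtration and scintillation counting. Nonspecific binding was defined with 10 µM naloxone. Read-out was % inhibition of specific binding.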

[9] = molecular target: T1, Delta-type opioid receptor; assay: Antagonist activity against human cloned delta opioid receptor expressed in CHO cells assessed as inhibition of […]-stimulated [35S]GTP-gamma-S binding; format: functional, cell-based
In short: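 In receptor-expressing CHO membranes (50-100 µg protein), antagonist was added to mixtures containing […] agonist. Incubated 1 h at room temperature, then centrifuged; bound radioactivity was counted by scintillation.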

[10] = molecular target: T3, Kappa-type opioid receptor; assay: Antagonist activity against human cloned kappa opioid receptor expressed in CHO cells assessed as inhibition of […]-stimulated [35S]GTPgammaS binding; format: functional, cell-based
Mu-type opioid receptor [11] = molecular target: T2, Mu-type opioid receptor; assay: Inhibition of [3H]diprenorphine binding to human cloned mu opioid receptor expressed in CHO cells at 10 uM; format: cell-based; in short: as §2
[12] = molecular target: T3, Kappa-type opioid receptor; assay: Inhibition of [3H]diprenorphine binding to human cloned kappa opioid receptor expressed in CHO cells at 10 uM; format: cell-based; in short: as §2

T2 sequence (P35372 whole entry): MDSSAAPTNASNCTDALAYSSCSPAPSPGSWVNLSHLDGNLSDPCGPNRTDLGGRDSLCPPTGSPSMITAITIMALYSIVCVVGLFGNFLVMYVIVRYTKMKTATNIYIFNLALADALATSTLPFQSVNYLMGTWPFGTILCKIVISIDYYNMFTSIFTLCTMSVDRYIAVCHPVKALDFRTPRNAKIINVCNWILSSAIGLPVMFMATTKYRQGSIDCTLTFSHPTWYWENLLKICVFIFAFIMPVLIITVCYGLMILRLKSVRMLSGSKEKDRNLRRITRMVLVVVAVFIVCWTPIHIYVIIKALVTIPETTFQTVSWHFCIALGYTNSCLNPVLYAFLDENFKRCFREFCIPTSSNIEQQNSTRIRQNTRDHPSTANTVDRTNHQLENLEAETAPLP
T1 sequence (P41143 whole entry): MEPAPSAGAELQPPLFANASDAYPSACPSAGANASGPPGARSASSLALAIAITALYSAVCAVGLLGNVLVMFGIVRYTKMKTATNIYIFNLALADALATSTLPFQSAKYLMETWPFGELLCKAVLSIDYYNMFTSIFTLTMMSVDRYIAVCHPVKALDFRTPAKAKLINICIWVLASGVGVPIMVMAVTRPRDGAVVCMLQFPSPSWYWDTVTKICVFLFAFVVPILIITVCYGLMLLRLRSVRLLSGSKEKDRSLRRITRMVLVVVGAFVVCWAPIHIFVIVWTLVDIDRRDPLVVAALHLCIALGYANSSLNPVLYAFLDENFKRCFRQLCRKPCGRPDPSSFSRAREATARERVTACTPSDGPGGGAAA

SMILES	Ki [1] [nM]	Ki (Mu-type opioid receptor [2]) [nM]	Ki [3] [nM]	IC50 (Mu-type opioid receptor [4]) [nM]	inhibition [8] [%]	also measured
C[C@H]1CN2C[C@H](c3ccccc3)CC[C@@H]2C[C@@]1(C)c1cccc(O)c1	900	110	430	210	–	–
C[C@H]1[C@@H]2CC[C@@H](c3ccccc3)CN2CC[C@@]1(C)c1cccc(O)c1	2.1	0.9	65	–	–	EC50 [5]: 55 nM; EC50 [6]: 200 nM; EC50 (Mu-type opioid receptor [7]): 53 nM
C[C@H]1CN2C[C@@H](c3ccccc3)CC[C@@H]2C[C@@]1(C)c1cccc(O)c1	–	430	1400	–	49	–
C[C@H]1[C@@H]2CCCCN2CC[C@@]1(C)c1cccc(O)c1	220	120	69	1000	–	–
C[C@H]1CN2C[C@@H](c3ccccc3)CC[C@H]2C[C@@]1(C)c1cccc(O)c1	–	110	440	110	51	–
C[C@H]1[C@H]2CC[C@H](c3ccccc3)CN2CC[C@@]1(C)c1cccc(O)c1	25	26	35	190	–	–
C[C@H]1CN2CCCC[C@@H]2C[C@@]1(C)c1cccc(O)c1	–	710	520	–	40	–
C[C@H]1[C@@H]2CC[C@H](c3ccccc3)CN2CC[C@@]1(C)c1cccc(O)c1	190	73	100	150	–	–
C[C@H]1CN2C[C@H](c3ccccc3)CC[C@H]2C[C@@]1(C)c1cccc(O)c1	31	0.62	–	0.54	–	IC50 [9]: 16 nM; IC50 [10]: 1.2 nM
C[C@H]1[C@H]2CC[C@@H](c3ccccc3)CN2CC[C@@]1(C)c1cccc(O)c1	280	37	16	120	–	–
C[C@H]1[C@H]2CCCCN2CC[C@@]1(C)c1cccc(O)c1	–	–	520	–	47	inhibition (Mu-type opioid receptor [11]): 43%
C[C@H]1CN2CCCC[C@H]2C[C@@]1(C)c1cccc(O)c1	–	940	–	–	37	inhibition [12]: 44%

From ChEMBL document CHEMBL1137299, “Elucidation of the bioactive conformation of the N-substituted trans-3,4-dimethyl-4-(3-hydroxyphenyl)piperidine class of mu-opioid receptor antagonists” (J Med Chem, 2006)
